Test results published in ChEMBL document CHEMBL1127837, “6,9-Bis[(aminoalkyl)amino]benzo[g]isoquinoline-5,10-diones. A novel class of chromophore-modified antitumor anthracene-9,10-diones: synthesis and antitumor evaluations” (J Med Chem, 1994).
In brackets after ≈: the same amount, converted by molar mass. Several values for one entry are separate records, joined by “and”; a condition that tells them apart may be missing. Equal values may be shown once.

What was measured:
L1210 = assay: Tested in vitro for inhibitory activity against L1210 murine leukemia; type: functional, cell-based; details: Mus musculus
Procedure, shortened: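 L1210 suspension cells grown in McCoy's 5A with 10% horse serum, 10% CO2, 37 °C. Drug dissolved in water and added to 10^5 cells/tube at final 0.01, 0.1, 1 and 10 µg/mL.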

Mus musculus [1] = species: Mus musculus; assay: (§1) The compound was tested for antitumor activity against P388 murine leukemia by measuring maximum tolerated dose; type: ADME, organism-based; details: in vivo
Procedure, shortened: (§2)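 CD2F1 mice were given 10^6 P388 cells iv, followed by iv treatment on days 1, 4 and 7 after transplantation. Mice were observed daily for toxicity and survival for 60 days. The value is the maximum tolerated dose, taken as LD10, or else the maximum dose administered.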

Mus musculus [2] = assay: The compound was tested for antitumor activity against P388 murine leukemia at 18 (mg/kg/day) dose; type: functional
Procedure, shortened: (§3)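 P388 cells kept by serial ip passage (10^5 cells) in DBA2 male mice. CD2F1 mice inoculated iv with 10^6 cells on day 0. Drug given iv on days 1, 4 and 7. Daily observation for toxicity and survival over 60 days. Median survival time per group, expressed as %T/C = MST treated/MST control × 100.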

Mus musculus [3] = assay: The compound was tested for antitumor activity against P388 murine leukemia at 22 (mg/kg/day) dose; type: functional; procedure, shortened: as §3
Mus musculus [4] = assay: The compound was tested for antitumor activity against P388 murine leukemia at 27 (mg/kg/day) dose; type: functional; procedure, shortened: as §3
Mus musculus [5] = assay: The compound was tested for antitumor activity against P388 murine leukemia at 40 (mg/kg/day) dose; type: functional; procedure, shortened: as §3
Mus musculus [6] = assay: The compound was tested for antitumor activity against P388 murine leukemia at 60 (mg/kg/day) dose; type: functional; procedure, shortened: as §3
Mus musculus [7] = assay: The compound was tested for antitumor activity against P388 murine leukemia at 8 (mg/kg/day) dose; type: functional; procedure, shortened: as §3
Mus musculus [8] = assay: The compound was tested for antitumor activity against P388 murine leukemia at 60 (mg/kg/day) dose; 15/16 toxic deaths/total no of mice; type: ADME, organism-based; details: in vivo
Mus musculus [9] = assay: The compound was tested for antitumor activity against P388 murine leukemia at 8(mg/kg/day) dose; 0/8 toxic deaths/total no of mice; type: ADME, organism-based; details: in vivo
Mus musculus [10] = assay: The compound was tested for antitumor activity against P388 murine leukemia at 12 (mg/kg/day) dose; type: functional; procedure, shortened: as §3
Mus musculus [11] = assay: The compound was tested for antitumor activity against P388 murine leukemia at 18 (mg/kg/day) dose; 1/40 toxic deaths/total no of mice; type: ADME, organism-based; details: in vivo
Mus musculus [12] = assay: The compound was tested for antitumor activity against P388 murine leukemia at 27 (mg/kg/day) dose;7/55 toxic deaths/total no of mice; type: ADME, organism-based; details: in vivo
Mus musculus [13] = assay: The compound was tested for antitumor activity against P388 murine leukemia at 40 (mg/kg/day) dose; 25/37 toxic deaths/total no of mice; type: ADME, organism-based; details: in vivo
Mus musculus [14] = assay: The compound was tested for antitumor activity against P388 murine leukemia at 22 (mg/kg/day) dose; 1/8 toxic deaths/total no of mice; type: ADME, organism-based; details: in vivo
Mus musculus [15] = assay: The compound was tested for antitumor activity against P388 murine leukemia at 12(mg/kg/day) dose; 0/16 toxic deaths/total no of mice; details: in vivo
LoVo = assay: Tested in vitro for cytotoxic activity against Human colon Adenocarcinoma sensitive cell line (LoVo); type: functional, cell-based
Procedure, shortened: (§4)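 LoVo and doxorubicin-resistant LoVo/Dx colon cells grown in Ham's F12 with 10% fetal calf serum, glutamine, vitamins and Hepes at 37 °C. 2.5 × 10^5 cells/mL plated and preincubated 24 h, then exposed to drug for 144 h. MTT read-out at 570 nm. IC50 (µg/mL) derived; resistance index = IC50 resistant / IC50 sensitive line.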

[16] = Resistance index is the ratio of IC50 of resistant cell line/IC50 of sensitive cell line; type: functional; procedure, shortened: as §4
LoVo/DX (Homo sapiens) = assay: Tested in vitro for cytotoxic activity against Doxorubicin resistant Human colon Adenocarcinoma cell line
Mus musculus [17] = species: Mus musculus; assay: The compound was tested for antitumor activity against P388 murine leukemia; type: functional; procedure, shortened: as §3
[18] = as §1; type: ADME, organism-based; details: mouse, in vivo; read-out: LD10; procedure, shortened: as §2
P388 = assay: Tested for antitumor activity against P388 murine leukemia; type: functional, Mus musculus; procedure, shortened: as §3
Mus musculus [19] = assay: The compound was tested for antitumor activity against P388 murine leukemia at 6 (mg/kg/day) dose; type: functional; procedure, shortened: as §3
Mus musculus [20] = assay: The compound was tested for antitumor activity against P388 murine leukemia at 9 (mg/kg/day) dose; type: functional; procedure, shortened: as §3
Mus musculus [21] = assay: The compound was tested for antitumor activity against P388 murine leukemia at 7.5 (mg/kg/day) dose; 0/16 -no. of toxic deaths/no. of mice; type: ADME, organism-based; details: in vivo
Mus musculus [22] = assay: The compound was tested for antitumor activity against P388 murine leukemia at 9 (mg/kg/day) dose; 3/8 -no. of toxic deaths/no. of mice; type: ADME, organism-based; details: in vivo
Mus musculus [23] = assay: The compound was tested for antitumor activity against P388 murine leukemia at 6 (mg/kg/day) dose; 0/15 -no. of toxic deaths/no. of mice; type: ADME, organism-based; details: in vivo
Mus musculus [24] = species: Mus musculus; assay: The compound was tested for antitumor activity against P388 murine leukemia by measuring median survival time of treated mice/median survival time of control x 100; type: functional
Mus musculus [25] = assay: The compound was tested for antitumor activity against P388 murine leukemia at 2 (mg/kg/day) dose; 0/82 -no. of toxic deaths/no. of mice; type: ADME, organism-based; details: in vivo
Mus musculus [26] = assay: The compound was tested for antitumor activity against P388 murine leukemia at 3 (mg/kg/day) dose; 12/132 -no. of toxic deaths/no. of mice; type: ADME, organism-based; details: in vivo
Mus musculus [27] = assay: The compound was tested for antitumor activity against P388 murine leukemia at 4 (mg/kg/day) dose; 43/48 -no. of toxic deaths/no. of mice; type: ADME, organism-based; details: in vivo

Structure (SMILES)	IC50 (L1210) [mg/L]	IC50 (LoVo) [mg/L]	Ratio [16]	IC50 (LoVo/DX (Homo sapiens)) [mg/L]	MTD [18] [mg/kg/day]	T/C (P388)	also measured
Cl.NCCNc1ccc(NCCN)c2c1C(=O)c1ccncc1C2=O	0.01						maximum tolerated dose (Mus musculus [1]): 27 mg/kg/day; T/C (Mus musculus [2]): 206%; T/C (Mus musculus [3]): 250%; T/C (Mus musculus [4]): 230%; T/C (Mus musculus [5]): 128%; T/C (Mus musculus [6]): 36%; T/C (Mus musculus [7]): 162%; Toxic deaths (Mus musculus [8]): 15; Toxic deaths (Mus musculus [9]): 0; T/C (Mus musculus [10]): 194%; Toxic deaths (Mus musculus [11]): 1; Toxic deaths (Mus musculus [12]): 7; Toxic deaths (Mus musculus [13]): 25; Toxic deaths (Mus musculus [14]): 1; Toxic deaths (Mus musculus [15]): 0
NCCNc1ccc(NCCN)c2c1C(=O)c1ccncc1C2=O [PIXANTRONE]		0.24 (≈ 0.738 µM)	30	7.2 (≈ 22.1 µM)			
NCCCCNc1ccc(NCCCCN)c2c1C(=O)c1ccncc1C2=O	1.5 (≈ 3.93 µM)	2.27 (≈ 5.95 µM)	0.4	0.83 (≈ 2.18 µM)	35		T/C (Mus musculus [17]): 100%
COCCNCCNc1ccc(NCCNCCOC)c2c1C(=O)c1ccncc1C2=O	0.44 (≈ 0.997 µM)						
NCCNc1ccc(NCCN)c2c1C(=O)c1cc[n+]([O-])cc1C2=O		7.3 (≈ 21.4 µM)	10	62.6 (≈ 183 µM)	60	200%	
O=C1c2ccccc2C(=O)c2c(NCCNCCO)ccc(NCCNCCO)c21 [AMETANTRONE]	0.03 (≈ 0.0727 µM)	0.4 (≈ 0.97 µM)	87	34.7 (≈ 84.1 µM)	58	127%	
CN(C)CCCNc1ccc(NCCCN(C)C)c2c1C(=O)c1ccncc1C2=O	0.3 (≈ 0.733 µM)	0.15 (≈ 0.366 µM)	2.4	0.36 (≈ 0.879 µM)			
CC(C)NCCNc1ccc(NCCNC(C)C)c2c1C(=O)c1ccncc1C2=O	0.03 (≈ 0.0733 µM)	0.3 (≈ 0.733 µM)	11	3.4 (≈ 8.3 µM)			
O=C1c2ccncc2C(=O)c2c(NCCN3CCCC3)ccc(NCCN3CCCC3)c21	0.09 (≈ 0.208 µM)	0.5 (≈ 1.15 µM)	1.4	0.7 (≈ 1.61 µM)	60	100%	
CNCCNc1ccc(NCCNC)c2c1C(=O)c1ccncc1C2=O.Cl		0.08	36	2.9	8	189%	
O=C1c2ccncc2C(=O)c2c(NCCOCCO)ccc(NCCOCCO)c21		8.7 (≈ 20.9 µM)	31	267 (≈ 642 µM)			
CC(=O)NCCNc1ccc(NCCNC(C)=O)c2c1C(=O)c1ccncc1C2=O	> 10						
O=C1c2ccncc2C(=O)c2c(NCCNCCO)ccc(NCCNCCO)c21	0.06 (≈ 0.145 µM)	1.3 (≈ 3.14 µM)	76	99.5 (≈ 241 µM)	40	118%	
CCN(CC)CCNc1ccc(NCCN(CC)CC)c2c1C(=O)c1ccncc1C2=O	0.06 (≈ 0.137 µM)	0.29 (≈ 0.663 µM)	2.4	0.69 (≈ 1.58 µM)	60	122%	
O=C1c2ccncc2C(=O)c2c(NCCN3CCOCC3)ccc(NCCN3CCOCC3)c21	1.1 (≈ 2.36 µM)	5.32 (≈ 11.4 µM)	0.4	2.3 (≈ 4.94 µM)	60	122%	
CN(C)CCNc1ccc(NCCN(C)C)c2c1C(=O)c1cc[n+]([O-])cc1C2=O		0.44 (≈ 1.11 µM)	6	2.6 (≈ 6.54 µM)	40	122%	
COc1cccc2c1C(=O)c1c(O)c3c(c(O)c1C2=O)C[C@@](O)(C(=O)CO)C[C@@H]3O[C@H]1C[C@H](N)[C@H](O)[C@H](C)O1 [DOXORUBICIN]		0.03 (≈ 0.0552 µM)	133	4 (≈ 7.36 µM)	7.5	181%	T/C (Mus musculus [19]): 175%; T/C (Mus musculus [20]): 222%; Toxic deaths (Mus musculus [21]): 0; Toxic deaths (Mus musculus [22]): 3; Toxic deaths (Mus musculus [23]): 0
CCCNCCNc1ccc(NCCNCCC)c2c1C(=O)c1ccncc1C2=O	0.04 (≈ 0.0977 µM)	0.2 (≈ 0.488 µM)	14	2.8 (≈ 6.84 µM)			
CCNCCNc1ccc(NCCNCC)c2c1C(=O)c1ccncc1C2=O	0.01 (≈ 0.0262 µM)						
O=C1c2c(O)ccc(O)c2C(=O)c2c(NCCNCCO)ccc(NCCNCCO)c21 [MITOXANTRONE]	0.009 (≈ 0.0202 µM)	0.009 (≈ 0.0202 µM)	28	0.25 (≈ 0.562 µM)	3	172% and 138%	LD10 (Mus musculus [1]): 2 mg/kg/day and 4 mg/kg/day; T/C (Mus musculus [24]): 196%; Toxic deaths (Mus musculus [25]): 0; Toxic deaths (Mus musculus [26]): 12; Toxic deaths (Mus musculus [27]): 43
CN(C)CCNc1ccc(NCCN(C)C)c2c1C(=O)c1ccncc1C2=O	0.006 (≈ 0.0157 µM)	0.076 (≈ 0.199 µM)	1.7	0.13 (≈ 0.341 µM)			
O=C1c2ccncc2C(=O)c2c(NCCN3CC3)ccc(NCCN3CC3)c21	0.002 (≈ 0.0053 µM)						
CC(C)N(CCNc1ccc(NCCN(C(C)C)C(C)C)c2c1C(=O)c1ccncc1C2=O)C(C)C	1.8 (≈ 3.65 µM)	2.5 (≈ 5.06 µM)	1.1	2.8 (≈ 5.67 µM)			
NCCCNc1ccc(NCCCN)c2c1C(=O)c1ccncc1C2=O	0.1 (≈ 0.283 µM)	2.1 (≈ 5.94 µM)	26	54.5 (≈ 154 µM)	40	155%	
